Assay results collected from several papers.
Lines come from different studies, so protocols differ.
Target: Serine/threonine-protein kinase N1 (PKN1, Homo sapiens, UniProt Q16512)

Cc1c(Cn2c(C)nc3c(C(=O)O)cc(N4CCOCC4)cc32)cccc1C(F)(F)F
activity vs control (enzyme activity; inhibitor; 1 µM): 88%

O=C(NCc1ncc(C(F)(F)F)cc1Cl)c1ccc2c(c1)C1(CCS(=O)(=O)CC1)[C@H](C1CC1)N2S(=O)(=O)c1ccc(F)cc1
remaining binding (cell-free assay; competition with immobilised ligand; 1 µM): 100%

C[C@H]1CCN(c2nccc(-c3cnn4ncccc34)n2)C1
remaining binding (binding; 1 µM): 100%

CCC(=O)N1CCN(c2ccc(-n3c(=O)ccc4cnc5ccc(-c6cnc7ccccc7c6)cc5c43)cc2C(F)(F)F)CC1
activity vs control (enzyme activity; inhibitor; 1 µM): 97%

COc1cc2ncnc(Nc3ccc(F)c(Cl)c3)c2cc1OCCCN1CCOCC1
remaining signal (cell-free assay; 0.5 µM): 105%

Cc1ccc(C(=O)Nc2ccc(CN3CCN(C)CC3)c(C(F)(F)F)c2)cc1C#Cc1cnc2cccnn12
remaining activity (enzyme activity; inhibitor; 23.5 nM): 100%

O=c1c(O)c(-c2ccc(O)c(O)c2)oc2cc(O)cc(O)c12
activity vs control (enzyme activity; inhibitor; 1 µM): 69%

COc1cc(-c2cc(-c3ccc(N4CCNCC4)cc3)cnc2C)cc(OC)c1OC
inhibition (enzyme activity; inhibitor; 1 µM): 6%

Cn1c2c(c3ccc(Cl)c(Cl)c31)C(C#N)C1(CCOCC1)NC2=O (centres unmarked)
ΔTm (thermal stability; DSF; 10 µM): 0.2 °C

CCOc1cc(-c2nncn2C)ccc1Nc1ncc2cc(C)nc(NCC(C)(C)C)c2n1
inhibition (enzyme activity; inhibitor; FRET; 1 µM): < 15%

COc1cccc2c(NCc3ccccc3)nc(-n3c(N)nc4ccccc43)nc12
inhibition (target engagement in cells; inhibitor; chemoproteomics; 20 mM): 0.9%

O=C(Nc1cnn(-c2csc(C(=O)NC3COC3)c2)c1)Nc1c(F)cccc1Cl
remaining activity (enzyme activity; inhibitor; 5 µM): 96.5%

CNC(=O)Nc1ccc2c(c1)CC[C@@]21OC(=O)N(CC(=O)N(Cc2ccc(F)cc2)[C@@H](C)C(F)(F)F)C1=O
remaining binding (cell-free assay; competition with immobilised ligand; 1 µM): 85%

COc1ncc(Nc2ncc([C@@H](C)N3CCN(S(C)(=O)=O)CC3)cc2-c2nc(C)nc(N)n2)cc1F
activity vs control (enzyme activity; inhibitor; 1 µM): 94%

Cn1cncc1C1=CN(c2ncnc3[nH]cnc23)CCS1
inhibition (enzyme activity; inhibitor; radiometric; 50 nM): 18.8%

C[C@H](NC(=O)c1cnc2n1[C@](C)(Cc1ccc(C#N)cc1)C(=O)N2c1cc(Cl)c(F)c(Cl)c1)C(=O)NC1(c2ccccn2)CC1
remaining binding (cell-free assay; competition with immobilised ligand; 1 µM): 100%

CC(=O)Nc1cccc(-n2c(=O)n(C3CC3)c(=O)c3c(Nc4ccc(I)cc4F)n(C)c(=O)c(C)c32)c1
activity vs control (enzyme activity; inhibitor; 1 µM): 97%

C[C@@H]1CN(c2cc(-c3n[nH]c4ccc(OC5(C)CC5)cc34)ncn2)C[C@H](C)O1
remaining binding (cell-free assay; competition with immobilised ligand; 0.1 µM): 91%

COc1cc2ncnc(Nc3ccc(F)c(Cl)c3)c2cc1NC(=O)/C=C/CN1CCCCC1
activity vs control (enzyme activity; inhibitor; 1 µM): 87%

CCOC(=O)c1cc2cc(-c3cc(C(=O)NCc4ccc(C(=O)O)cc4)nn3C)ccc2[nH]1
remaining binding (cell-free assay; competition with immobilised ligand; 0.1 µM): 100%

C[C@@H](c1ccc2nccn2c1)n1nnc2ncc(-c3cnn(C)c3)nc21
activity vs control (enzyme activity; inhibitor; 1 µM): 91%

O=C(NC[C@@H]1[C@H]2CN(C(=O)OCc3cc(C(F)(F)F)cc(C(F)(F)F)c3)C[C@@H]12)c1ccc2[nH]nnc2c1
remaining binding (cell-free assay; competition with immobilised ligand; 1 µM): 100%

COc1cc2c(Nc3ccc(Br)cc3F)ncnc2cc1OCC1CCN(C)CC1
remaining signal (cell-free assay; 0.5 µM): 103%
